Reference: ChEMBL document CHEMBL1129536, “Nucleoside analogs. 14. The synthesis of antitumor activity in mice of molecular combinations of 5-fluorouracil and N-(2-Chloroethyl)-N-nitrosourea moieties separated by a three-carbon chain” (1996)

Key:
MAC13 [1] = test: Antitumor effect against MAC13 Tumors was determined by no. deaths/treated of mice by arachis oil at dose 50 mg/kg; no of deaths/treated 0/5; format: functional, Mus musculus
Mus musculus [2] = test: Antitumor effect against Colon 38 Adenocarcinoma was determined by the percent of median tumor volume of treated animals to median tumor volume of control animals by saline at dose 50 mg/kg; format: functional
MAC13 [3] = test: Antitumor effect against MAC13 Tumors was determined by the percent of mean weight of treated tumors to mean weight of control tumors by arachis oil at dose 50 mg/kg; format: functional, Mus musculus
MAC15A [4] = test: Antitumor effect against MAC15A Tumors was determined by the percent of median survival times of treated animals to median survival times of control animals by arachis oil at dose 100 mg/kg; settings: Mus musculus
MAC13 [5] = test: Antitumor effect against MAC13 Tumors was determined by no. deaths/treated of mice by 10% DMSO/arachis oil at dose 100 mg/kg; no of deaths/treated 0/5; format: functional, Mus musculus
MAC15A [6] = test: Antitumor effect against MAC15A Tumors was determined by the percent of median survival times of treated animals to median survival times of control animals by 10% DMSO/arachis oil at dose 100 mg/kg; settings: Mus musculus
MAC13 [7] = test: Antitumor effect against MAC13 Tumors was determined by the percent of mean weight of treated tumors to mean weight of control tumors by 10% DMSO/arachis oil at dose 100 mg/kg; format: functional, Mus musculus
Procedure, shortened: (§1)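 MAC 13 tumors were grown in mice. Two days after transplantation, at about 2 mm³, mice were allocated by restricted randomization. Compounds were made up fresh and given ip at 0.1 mL/10 g body weight. Tumor weight was measured 21 days later, and T/C % was the mean treated tumor weight over the mean control weight; deaths among treated mice were recorded.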

Mus musculus [8] = test: Antitumor effect against Colon 38 Adenocarcinoma was determined by the percent of median tumor volume of treated animals to median tumor volume of control animals by saline at dose 100 mg/kg; format: functional
Procedure, shortened: (§2)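 Colon 38 adenocarcinoma, serially maintained in C57Bl/6 mice, was implanted as 3 mm × 3 mm fragments sc in B6D2F1 mice (19-22 g) on day 0. Compounds were made fresh on the day of injection, either dissolved in saline (0.9% NaCl) or suspended in saline with Tween 80 […], and given ip. T/C was the median tumor volume of treated over untreated controls; T/C <42% counted as activity.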

[9] = Antitumor effect against MCa Mammary Carcinoma was determined by the percent of median survival times of treated animals to median survival times of control animals by 10%DMSO/water at dose 100 mg/kg; format: functional, Mus musculus
MAC15A [10] = test: Antitumor effect against MAC15A Tumors was determined by the percent of median survival times of treated animals to median survival times of control animals by arachis oil at dose 50 mg/kg; settings: Mus musculus
MAC13 [11] = test: Antitumor effect against MAC13 Tumors was determined by no. deaths/treated of mice by 10% ethanol/arachis oil at dose 100 mg/kg; no of deaths/treated 0/5; format: functional, Mus musculus
[12] = Antitumor effect against MCa Mammary Carcinoma was determined by the percent of median survival times of treated animals to median survival times of control animals by 10%DMSO/water at dose 150 mg/kg; format: functional, Mus musculus
MAC15A [13] = test: Antitumor effect against MAC15A Tumors was determined by the percent of median survival times of treated animals to median survival times of control animals by 10% ethanol/arachis oil at dose 100 mg/kg; settings: Mus musculus
MAC13 [14] = test: Antitumor effect against MAC13 Tumors was determined by the percent of mean weight of treated tumors to mean weight of control tumors by 10% ethanol/arachis oilat dose 100 mg/kg; format: functional, Mus musculus; procedure, shortened: as §1
MAC13 [15] = test: Antitumor effect against MAC13 Tumors was determined by the percent of mean weight of treated tumors to mean weight of control tumors by arachis oil at dose 135 mg/kg; format: functional, Mus musculus; procedure, shortened: as §1
[16] = Antitumor effect against MCa Mammary Carcinoma was determined by the percent of median survival times of treated animals to median survival times of control animals by 10%DMSO/water at dose 80 mg/kg; format: functional, Mus musculus
MAC13 [17] = test: Antitumor effect against MAC13 Tumors was determined by no. deaths/treated of mice by arachis oil at dose 135 mg/kg; no of deaths/treated 0/5; format: functional, Mus musculus
MAC15A [18] = test: Antitumor effect against MAC15A Tumors was determined by the percent of median survival times of treated animals to median survival times of control animals by arachis oil at dose 90 mg/kg; settings: Mus musculus
MAC13 [19] = test: Antitumor effect against MAC13 Tumors was determined by no. deaths/treated of mice by arachis oil at dose 200 mg/kg; no of deaths/treated 0/10; format: functional, Mus musculus
MAC15A [20] = test: Antitumor effect against MAC15A Tumors was determined by the percent of median survival times of treated animals to median survival times of control animals by arachis oil at dose 200 mg/kg; settings: Mus musculus
MAC13 [21] = test: Antitumor effect against MAC13 Tumors was determined by the percent of mean weight of treated tumors to mean weight of control tumors by arachis oil at dose 200 mg/kg; format: functional, Mus musculus; procedure, shortened: as §1
MAC13 [22] = test: Antitumor effect against MAC13 Tumors was determined by no. deaths/treated of mice by arachis oil at dose 200 mg/kg; no of deaths/treated 0/5; format: functional, Mus musculus
MAC15A [23] = test: Antitumor effect against MAC15A Tumors was determined by the percent of median survival times of treated animals to median survival times of control animals by 10% DMSO/arachis oil at dose 200 mg/kg; settings: Mus musculus
Mus musculus [24] = test: Antitumor effect against Colon 38 Adenocarcinoma was determined by the percent of median tumor volume of treated animals to median tumor volume of control animals by saline/Tween 80(9/1)at dose 100 mg/kg; format: functional; procedure, shortened: as §2
[25] = Antitumor effect against MCa Mammary Carcinoma was determined by the percent of median survival times of treated animals to median survival times of control animals by 10%DMSO/water at dose 60 mg/kg; format: functional, Mus musculus
MAC15A [26] = test: Antitumor effect against MAC15A Tumors was determined by the percent of median survival times of treated animals to median survival times of control animals by arachis oil at dose 62.5 mg/kg; settings: Mus musculus
MAC13 [27] = test: Antitumor effect against MAC13 Tumors was determined by no. deaths/treated of mice by arachis oil at dose 31.25 mg/kg; no of deaths/treated 0/10; format: functional, Mus musculus
MAC13 [28] = test: Antitumor effect against MAC13 Tumors was determined by the percent of mean weight of treated tumors to mean weight of control tumors by arachis oil at dose 31.25 mg/kg; format: functional, Mus musculus
MAC15A [29] = test: Antitumor effect against MAC15A Tumors was determined by the percent of median survival times of treated animals to median survival times of control animals by arachis oil at dose 300 mg/kg; settings: Mus musculus
Mus musculus [30] = test: Antitumor effect against Colon 38 Adenocarcinoma was determined by the percent of median tumor volume of treated animals to median tumor volume of control animals by saline/Tween 80(9/1) at dose 100 mg/kg; format: functional; procedure, shortened: as §2
MAC13 [31] = test: Antitumor effect against MAC13 Tumors was determined by the percent of mean weight of treated tumors to mean weight of control tumors by arachis oil at dose 100 mg/kg; format: functional, Mus musculus; procedure, shortened: as §1
MAC13 [32] = test: Antitumor effect against MAC13 Tumors was determined by no. deaths/treated of mice by arachis oil at dose 100 mg/kg; no of deaths/treated 0/5; format: functional, Mus musculus
Mus musculus [33] = test: Antitumor effect against Colon 38 Adenocarcinoma was determined by the percent of median tumor volume of treated animals to median tumor volume of control animals by saline/Tween 80(9/1) at dose 50 mg/kg; format: functional; procedure, shortened: as §2
MAC13 [34] = test: Antitumor effect against MAC13 Tumors was determined by no. deaths/treated of mice by arachis oil at dose 150 mg/kg; no of deaths/treated 0/5; format: functional, Mus musculus
MAC13 [35] = test: Antitumor effect against MAC13 Tumors was determined by the percent of mean weight of treated tumors to mean weight of control tumors by arachis oil at dose 150 mg/kg; format: functional, Mus musculus; procedure, shortened: as §1
MAC15A [36] = test: Antitumor effect against MAC15A Tumors was determined by the percent of median survival times of treated animals to median survival times of control animals by saline at dose 20 mg/kg; settings: Mus musculus
MAC13 [37] = test: Antitumor effect against MAC13 Tumors was determined by no. deaths/treated of mice by 10% ethanol/arachis oil at dose 20 mg/kg; no of deaths/treated 0/5; format: functional, Mus musculus
MAC13 [38] = test: Antitumor effect against MAC13 Tumors was determined by the percent of mean weight of treated tumors to mean weight of control tumors by 10% ethanol/arachis oil at dose 20 mg/kg; format: functional, Mus musculus; procedure, shortened: as §1

## COC(CNC(=O)N(CCCl)N=O)n1c(=O)[nH]cc(F)c1=O (stereo not given)
MAC13 [1]
  No. deaths/treated: 0
Mus musculus [2]
  T/C: 17%
MAC13 [3]
  T/C: 11%
MAC15A [4]
  T/C: >850%

## COC(CCNC(=O)N(CCCl)N=O)n1c(=O)[nH]cc(F)c1=O (stereo not given)
MAC13 [5]
  No. deaths/treated: 0
MAC15A [6]
  T/C: 360%
MAC13 [7]
  T/C: 1%

## COC(CNC(=O)N(CCCl)N=O)n1cc(F)c(=O)[nH]c1=O (stereo not given)
Mus musculus [8]
  T/C: 38%
MAC13 [1]
  No. deaths/treated: 0
[9]
  T/C: 311%
MAC13 [3]
  T/C: 7%
MAC15A [10]
  T/C: 200%

## O=NN(CCCl)C(=O)NCCC(OCCO)n1cc(F)c(=O)[nH]c1=O (stereo not given)
MAC13 [11]
  No. deaths/treated: 0
[12]
  T/C: 168%
MAC15A [13]
  T/C: 233%
MAC13 [14]
  T/C: 23%

## CSC(CCNC(=O)N(CCCl)N=O)n1cc(F)c(=O)[nH]c1=O (stereo not given)
Mus musculus [8]
  T/C: 63%
MAC13 [15]
  T/C: 0%
[16]
  T/C: 195%
MAC13 [17]
  No. deaths/treated: 0
MAC15A [18]
  T/C: 200%

## O=NN(CCCl)C(=O)NCCOC(CCNC(=O)c1ccccc1C(=O)O)n1cc(F)c(=O)[nH]c1=O (stereo not given)
MAC13 [19]
  No. deaths/treated: 0
[9]
  T/C: 121%
MAC15A [20]
  T/C: 148%
MAC13 [21]
  T/C: 103%

## O=NN(CCCl)C(=O)NCCC(SCC(=O)O)n1cc(F)c(=O)[nH]c1=O (stereo not given)
MAC13 [22]
  No. deaths/treated: 0
MAC13 [21]
  T/C: 31%
MAC15A [23]
  T/C: 275%
Mus musculus [24]
  T/C: 0%

## COC(CCNC(=O)N(CCCl)N=O)n1c(=O)cc[nH]c1=O (stereo not given)
MAC13 [5]
  No. deaths/treated: 0
MAC15A [6]
  T/C: 200%
MAC13 [7]
  T/C: 43%

## CSC(CNC(=O)N(CCCl)N=O)n1cc(F)c(=O)[nH]c1=O (stereo not given)
Mus musculus [8]
  T/C: 0%
[25]
  T/C: 189%
MAC15A [26]
  T/C: 156%
MAC13 [27]
  No. deaths/treated: 0
MAC13 [28]
  T/C: 122%

## CC(C)(C)OC(CCNC(=O)N(CCCl)N=O)n1cc(F)c(=O)[nH]c1=O (stereo not given)
MAC15A [29]
  T/C: 280%
Mus musculus [30]
  T/C: 42%
MAC13 [22]
  No. deaths/treated: 0
MAC13 [21]
  T/C: 1%

## O=NN(CCCl)C(=O)NCCC(n1cc(F)c(=O)[nH]c1=O)n1c(=O)[nH]cc(F)c1=O (stereo not given)
MAC13 [5]
  No. deaths/treated: 0
MAC15A [6]
  T/C: 182%
MAC13 [7]
  T/C: 87%

## O=NN(CCCl)C(=O)NCCOC(CCO)n1cc(F)c(=O)[nH]c1=O (stereo not given)
MAC13 [31]
  T/C: 27%
MAC13 [32]
  No. deaths/treated: 0
Mus musculus [33]
  T/C: 68%
MAC15A [4]
  T/C: 136%

## COC(CCNC(=O)N(CCCl)N=O)n1cc(F)c(=O)[nH]c1=O (stereo not given)
Mus musculus [8]
  T/C: 47%
MAC13 [34]
  No. deaths/treated: 0
MAC13 [35]
  T/C: 0.8%
MAC15A [4]
  T/C: 233%

## CC1CCC(NC(=O)N(CCCl)N=O)CC1 (stereo not given) [SEMUSTINE]
MAC15A [36]
  T/C: 154%
MAC13 [37]
  No. deaths/treated: 0
MAC13 [38]
  T/C: 8%
